We go through twelve molecules from ChEMBL document CHEMBL1127574, “Design and synthesis of ellipticinium salts and 1,2-dihydroellipticines with high selectivities against human CNS cancers in vitro” (1994).

In general, GI50 refers to the concentration that inhibits growth by half. The low end stands for greater sensitivity of the cells, the high end for lower sensitivity of the cells.

Holding throughout (assay type): functional
What all share (settings): Homo sapiens

The test system of test [1] is CAKI-1. The test is described as follows: Tested in vitro for cytotoxicity in CAKI-1 cell lines. The essentials:
(§1)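 Compounds dissolved in DMSO, then diluted 500-fold into aqueous medium. The resulting aqueous solutions or suspensions were added to the cultured human tumour cell lines, and the cells were exposed for 48 h. Growth was read colorimetrically in one of two ways: a metabolic assay in which viable cells reduce a tetrazolium salt to a formazan dye, or a protein stain for total cellular protein.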

Test [2] deals with SF-268. The test is described as follows: Tested in vitro for cytotoxicity in SF-268 cell lines. The gist of the method: as §1
In test [3] the test system is IGROV-1. The test is described as follows: Tested in vitro for cytotoxicity in IGROV1 cell lines. The gist of the method:
as §1

Test [4] deals with COLO 205. Description: Tested in vitro for cytotoxicity in COLO 205 cell lines. The essentials: as §1
In test [5] the test system is A549. The test is described as follows: Tested in vitro for cytotoxicity in A549/ATCC cell lines. The essentials: as §1
Test [6] concerns CCRF-CEM. Description: Tested in vitro for cytotoxicity in CCRF-CEM cell lines. The essentials: as §1
Test [7] relates to DMS-114. Description: Tested in vitro for cytotoxicity in DMS114 cell lines. The essentials: as §1
The test system of test [8] is Malme-3M. Description: Tested in vitro for cytotoxicity in MALME-3M. The gist of the method:
as §1

Bounds are passed on as bounds.

`Cc1c2cc[n+](C[S+](C)[O-])cc2c(C)c2c1[nH]c1ccccc12` (stereo not drawn): the GI50 in test [1] amounted to 35.8 µM; in test [2], 2.46 µM; in test [3], 29.5 µM; in test [4] it was 31 µM; in test [5], 71 µM; in test [6], 40.6 µM. Further, the GI50 in test [7] was found to be 6.6 µM.

As to `COC(=O)C[n+]1ccc2c(C)c3[nH]c4ccccc4c3c(C)c2c1`, the GI50 in test [8] is > 100 µM; in test [2], 12.8 µM; in test [3], > 100 µM; in test [4] it was > 100 µM; in test [5], > 100 µM; in test [6], > 100 µM. In test [7], the GI50 was > 100 µM.

In the case of `COCN1C=Cc2c(c(C)c3c([nH]c4ccccc43)c2C)C1`, the GI50 amounted to 11.1 µM in test [1]; 8.87 µM in test [8]; 8.02 µM in test [2]; 5.88 µM in test [3]; 8.68 µM in test [4]; 5.06 µM in test [5]. In addition, the 50% growth inhibitory concentration (GI50) in test [6] is 4.98 µM; in test [7], 10.4 µM.

As to `Cc1c2cc[n+](CC(=O)O)cc2c(C)c2c1[nH]c1ccccc12`, the GI50 in test [8] is 26.3 µM; in test [2], 97.1 µM; in test [3], > 100 µM; in test [4], > 100 µM; in test [5], 77.3 µM; in test [6] it was > 100 µM. The same molecule came in with a GI50 in test [7] of 76.8 µM.

On to `COC[n+]1ccc2c(C)c3[nH]c4ccccc4c3c(C)c2c1`, for which the GI50 came to 19.2 µM in test [1]; 0.647 µM in test [8]; 0.679 µM in test [2]; 9.2 µM in test [3]; 4.7 µM in test [4]; 1.79 µM in test [5]. The GI50 in test [6] is 14.6 µM; in test [7], 2.28 µM.

Regarding `COC[n+]1ccc2c(C)c3[nH]c4ccc(OC)cc4c3c(C)c2c1`, the GI50 came out at 20.2 µM in test [1]; 1.92 µM in test [8]; 0.818 µM in test [2]; 27.8 µM in test [3]; 2.68 µM in test [4]; 13.7 µM in test [5]. Besides, the GI50 came out at 6.86 µM in test [6] and 1.32 µM in test [7].

Consider `Cc1ccc2[nH]c3c(C)c4c(c(C)c3c2c1)CN(C)C=C4`, for which the concentration for 50% growth inhibition (GI50) worked out at 1.21 µM in test [1]; 1.72 µM in test [8]; 0.395 µM in test [2]; 0.774 µM in test [3]; 0.306 µM in test [4]; 0.38 µM in test [5]. Moreover, the results for the GI50 in test [6] and in test [7] were 2.34 µM and 0.438 µM, respectively.

As for `COc1ccc2[nH]c3c(C)c4c(c(C)c3c2c1)CN(C)C=C4C=O`, the GI50 in test [1] was 73.2 µM; in test [8], 40 µM; in test [2], 1.12 µM; in test [3] it was 31.2 µM; in test [4], 16.2 µM; in test [5] it was 75.7 µM. The GI50 in test [6] was 60.4 µM; in test [7] it was 2.5 µM.

Regarding `CC(=O)O[C@@H]1[C@@H](OC(C)=O)[C@@H](N2C=Cc3c(c(C)c4c([nH]c5ccccc54)c3C)C2)OC[C@@H]1OC(C)=O`, the GI50 in test [1] was > 100 µM; in test [8], 30.2 µM; in test [2] it was 31 µM; in test [3] it was 24.1 µM; in test [4], 36.7 µM; in test [5], 64 µM. Besides, the GI50 stood at 29 µM in test [6] and 15.6 µM in test [7].

On to `CSC[n+]1ccc2c(C)c3[nH]c4ccccc4c3c(C)c2c1`, for which the GI50 in test [1] worked out at 19.6 µM; in test [8], 1.99 µM; in test [2], 0.726 µM; in test [3], 18.2 µM; in test [4], 2.48 µM; in test [5], 5.23 µM. In addition, the GI50 in test [6] was determined as 5.02 µM; in test [7], 2.67 µM.

For the molecule `Cc1c2cc[n+](CC#N)cc2c(C)c2c1[nH]c1ccccc12`, the GI50 is > 100 µM in test [1]; 27.2 µM in test [8]; 13 µM in test [2]; 35.6 µM in test [3]; 34.6 µM in test [4]; 97.5 µM in test [5]. For the same molecule, the 50% growth inhibitory concentration (GI50) in test [6] is 100 µM; in test [7], 44.7 µM.

With `Cc1c2ccncc2c(C)c2c1[nH]c1ccccc12` [ELLIPTECINE], the GI50 in test [1] is 1.01 µM; in test [8], 2.52 µM; in test [2], 0.816 µM; in test [3], 0.862 µM; in test [4] it was 0.588 µM; in test [5] it was 0.41 µM. Further, the GI50 in test [6] was determined as 0.415 µM; in test [7], 0.552 µM.
